Screens (PubChem BioAssay)
The list is not random: actives were taken first. Their share in the collection is about 4.1%.
MC4R antagonist – antagonists of human melanocortin 4 receptor (MC4R); P32245; MC4R-expressing cells, MTII-stimulated cAMP, LANCE TR-FRET; inhibition, % at 6.5 µM; 360,000 compounds, 0.48% hits;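 active means inhibition above its plate's cutoff, the mean of tested wells on that plate plus 3 SD, cut at about 29% in these data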;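 further: 0% = Melanotan II alone and 100% = Melanotan II plus saturating MCL0020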
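Assay system: human MC4R-expressing U2OS cells; reagent: Melanotan II stimulation of cells; dosing: 6.5 µM single dose; timing: compound 30 min, challenge 1 h, detection 1 h; signal: TR-FRET cAMP assay; replicates: one well per compound, no replicates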
ATG4B inhibitor – blocks human ATG4B protease cleavage of LC3 substrate; ATG4B cleavage of LC3-PLA2, NBD-HPC fluorescence, 1 h; inhibition, % at 8.33 µM; 340,000 compounds, 0.51% hits; AID 504462; in the data active means inhibition above about 40%
Target sequence (Q9Y4P1 whole entry, looked up): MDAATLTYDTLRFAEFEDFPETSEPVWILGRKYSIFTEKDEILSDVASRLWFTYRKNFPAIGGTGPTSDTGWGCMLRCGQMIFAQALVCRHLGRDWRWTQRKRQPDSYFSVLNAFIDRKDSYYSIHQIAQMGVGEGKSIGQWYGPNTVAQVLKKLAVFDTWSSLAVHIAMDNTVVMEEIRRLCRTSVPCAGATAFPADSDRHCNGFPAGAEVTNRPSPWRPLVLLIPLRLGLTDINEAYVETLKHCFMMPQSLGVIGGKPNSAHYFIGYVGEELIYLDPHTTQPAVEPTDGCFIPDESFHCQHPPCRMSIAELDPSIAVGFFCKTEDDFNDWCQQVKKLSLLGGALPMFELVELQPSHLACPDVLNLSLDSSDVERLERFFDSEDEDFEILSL
MPTP block – inhibitors of mitochondrial permeability transition pore | inhibition, % at 10 µM | 360,000 compounds, 1.4% hits | isolated mouse mitochondria, Ca2+ swelling absorbance, 30 min;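 active means inhibition of 50% or more, scaled per plate between neutral and stimulator controls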;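 further: 0% = DMSO wells given calcium and 100% = 1 mM EGTA wells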
MC4R ag barr – human MC4R agonism via beta-arrestin; U2OS MC4R beta-arrestin complementation, luminescence; percent of melanotan II response, DMSO zero; 360,000 compounds, 0.98% hits; activation, % at 8.9 µM; P32245; AID 540308;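 active means activation above a per-plate cutoff, the mean activation of sample wells on that plate plus 3 SD, cut at about 8% in these data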
SMARCA2 act – SMARCA2 function activation, primary screen; 370,000 compounds, 1% hits; activation, % at 9.1 µM; AID 652017; MG213 cells, MMTV-luciferase reporter, dexamethasone, overnight; in the data active means activation above about 7.8%;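 further: 0% = vehicle wells and 100% = reference activator wells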
MPTP counter – Rhodamine 123 counter-screen of mitochondrial pore hits. shares compounds with MPTP block. isolated mitochondria, membrane potential, Rhodamine 123 fluorescence. inhibition, % at 10 µM. 5,000 compounds, 78% hits. AID 624504; in the data active means inhibition above about 22%;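 further: 0% = DMSO vehicle and 100% = positive control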
MPTP swell DR – dose response confirmation of mitochondrial permeability transition pore inhibitors | shares compounds with MPTP block | isolated mitochondria swelling, absorbance | IC50, µM | 780 compounds, 58% hits; in the data active means IC50 below about 20 µM
MPTP cs DR – counter-screen for mitochondrial permeability transition pore inhibitors, dose response | shares compounds with MPTP block | IC50, µM | AID 651564 | 780 compounds, 49% hits | isolated mitochondria counterscreen, fluorescence read-out; in the data active means IC50 below about 80 µM
Active calls of the source: *; i = inactive; nt = no result given.

SMILES	MC4R antagonist	ATG4B inhibitor	MPTP block	MC4R ag barr	SMARCA2 act	MPTP counter	others
CCOC(=O)c1ccc(NC(=S)NCCc2ccc(F)cc2)cc1	2	-9	85*	5	-1	79*
Cc1ccc(-n2c(SCC(=O)Nc3ccccc3-c3ccccc3)nnc2-c2cccnc2)cc1	nt	nt	nt	nt	0	nt
OC(c1ccc(F)cc1)c1nc(-c2cc3ccccc3o2)cs1 (centres undefined)	12	nt	2	7	1	nt
CCCCN(C)c1c2c(nc3ncnn13)CCCC2	nt	nt	nt	nt	0	nt
CN(N=Cc1ccccc1O)C(=O)c1ccccc1N	nt	nt	nt	nt	-2	nt
Cc1cn2c(N)c(C=C3C=C(Cl)C(=O)C(Cl)=C3)c(=O)nc2s1	-2	-1	87*	-1	-1	83*
O=C(NNC(=O)c1ccncc1)Nc1ccc([N+](=O)[O-])cc1	6	-6	82*	-1	-2	92*
O=C(C1CCN(c2cncnc2)CC1)N1CCCC1	nt	nt	nt	nt	-3	nt
C=CCn1c(SCC(=O)NCc2ccco2)nc2ccccc2c1=O	-3	2	0	0	-2	nt
CCCCCCc1cc2cc(C(=O)NCc3ccccc3)c(=N)oc2cc1O	3	-8	86*	6	1	74*
FC(F)(F)c1ccc(NC(=S)NCc2ccccc2)cc1	-1	39	97*	4	-1	95*
CN(C)CCCNC(=O)c1c(N)[nH]c(C(=O)c2ccc(Br)cc2)c1-c1ccc(Br)cc1	nt	nt	nt	nt	-4	nt
FC(F)Oc1ccc(NC(=S)NCc2ccccc2)cc1	-1	25	79*	0	-2	81*
CCOC(=O)c1ccc(NC(=O)CCc2nc(-c3ccc(C)cc3)no2)cc1	14	14	85*	9.7*	-3	85*
O=C(Nc1cccc(S(=O)(=O)N2CCCCCC2)c1)c1cc(=O)c2ccccc2o1	7	-12	52*	-2	-2	64*
CC(C)CNc1cccc2c1S(=O)(=O)N[C@@H](C)CO2	nt	nt	nt	nt	-4	nt
CC(C)[C@H](N)C(=O)N[C@H](C(=O)N1CCC2CCN(S(=O)(=O)c3ccccc3)CC21)C(C)C (some centres undefined)	nt	nt	nt	nt	1	nt
CC[C@H](C)[C@@H](CN[C@H](C)CNC)NCCC(c1ccccc1)c1ccccc1	11	-5	101*	0	-1	-17	MPTP swell DR=3.8*;MPTP cs DR=>80
CC(=O)c1ccc(NC(=O)Nc2ccc(Cl)cc2)cc1	7	-12	85*	1	4	86*
CCc1ccc(Nc2n[n+](-c3ccccc3)c(-c3ccc(N(CC)CC)cc3)s2)cc1	11	25	96*	2	-2	114*
CCCOC(=O)c1ccc(OCC(O)Cn2c(C)nc3ccccc32)cc1 (centres undefined)	5	-22	53*	0	-8	103*
Cc1c(C(=O)NC2CCN(Cc3ccccc3)C2)oc2c(Cl)cccc12 (centres undefined)	5	5	63*	0	1	-4	MPTP swell DR=>100;MPTP cs DR=>80
COc1cc(CNCc2ccc(SC)cc2)cc(OC)c1	-3	-7	56*	1	-2	16	MPTP swell DR=11*;MPTP cs DR=18*
N#Cc1cccc(NC(=O)Nc2cccs2)c1	-3	2	86*	1	1	106*
CCOC(=O)Cn1c(=N)n(CCOc2cccc(C)c2)c2ccccc21	4	-10	88*	-1	4	0	MPTP swell DR=5.3*;MPTP cs DR=57*
O=C(Nc1ccc(Cl)cc1)Nc1nnc(CSCc2ccccc2Cl)s1	3	-6	79*	-2	1	57*
Oc1ccccc1N=Nc1nc(-c2ccccc2)c(-c2ccccc2)[nH]1	1	13	76*	-5	-3	54*
CCOC(=O)CSc1nnc2c3ccccc3n(CC)c2n1	-24	-7	0	-2	1	nt
Cc1ccc(NC(=O)NNC(=O)CSC2CCc3ccccc32)c(C)c1 (centres undefined)	nt	nt	nt	nt	-1	nt
